According to PMC6287413 (Drug Design, Development and Therapy, 2018):
Where a SMILES comes first, the peptide text is derived from it.

target: T1, PTP1B (Homo sapiens, UniProt P18031); assay: Inhibitory activity analysis with recombinant PTP1B phosphatase; type: biochemical
T1 sequence (P18031 1-435): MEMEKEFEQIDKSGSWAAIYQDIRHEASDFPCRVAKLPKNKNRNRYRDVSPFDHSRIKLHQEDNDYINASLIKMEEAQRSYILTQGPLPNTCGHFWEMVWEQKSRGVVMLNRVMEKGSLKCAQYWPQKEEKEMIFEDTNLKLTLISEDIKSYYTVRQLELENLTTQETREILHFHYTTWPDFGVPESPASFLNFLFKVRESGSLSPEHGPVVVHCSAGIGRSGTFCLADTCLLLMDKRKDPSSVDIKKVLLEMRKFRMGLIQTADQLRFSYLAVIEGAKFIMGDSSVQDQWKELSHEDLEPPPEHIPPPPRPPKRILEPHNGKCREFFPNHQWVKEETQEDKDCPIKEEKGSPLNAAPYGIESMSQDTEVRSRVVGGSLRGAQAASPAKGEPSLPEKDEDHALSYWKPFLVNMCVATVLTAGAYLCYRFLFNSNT
Method in brief: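 Recombinant phosphatase at 1.5 µg/mL […] final in 10 mM HEPES, pH 7.4. Each enzyme was left untreated (control) or treated with peptide solutions over a range of concentrations and incubation times, at 37°C. Para-nitrophenyl phosphate (2 mM) was the chromogenic substrate, read at 405 nm. Every experiment was run three or more times.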

IC50 | SMILES
52.1 ± 1.4 µM | N[C@@H](Cc1ccccc1)C(=O)N[C@@H](CC(=O)O)C(=O)O [Phe-Asp] (H-Phe-Asp-OH)
104 ± 15.9 µM | N[C@@H](Cc1ccccc1)C(=O)N[C@@H](Cc1ccccc1)C(=O)N[C@@H](CC(=O)O)C(=O)O [Phe-Phe-Asp] (H-Phe-Phe-Asp-OH)
255 ± 29.4 µM | N[C@@H](Cc1ccccc1)C(=O)N[C@@H](CC(=O)O)C(=O)N[C@@H](Cc1ccccc1)C(=O)O [Phe-Asp-Phe] (H-Phe-Asp-Phe-OH)
52.6 ± 3.7 µM | N[C@@H](CC(=O)O)C(=O)N[C@@H](Cc1ccccc1)C(=O)O [Asp-Phe] (H-Asp-Phe-OH)
